Results: ChEMBL document CHEMBL1137696, “Preparation and in vitro evaluation of benzylsulfanyl benzoxazole derivatives as potential antituberculosis agents” (2009)
Converted amounts (≈) assume the structure as drawn.

Legend:
Format in all cases: functional
[1] = system: Mycobacterium avium; experiment: Antimycobacterial activity against Mycobacterium avium CNCTC My 330/88 after 14 days by micromethod; details: CNCTC My 330/88, 336 h
Method in brief: (§1)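 MIC by micromethod in Šula semisynthetic medium. Compounds added as DMSO solutions at 1000, 500, 250, 125, 62, 32, 16, 8, 4 and 2 µmol/L. Incubated at 37 °C and read at 14 and 21 days. MIC taken as the lowest concentration that inhibited mycobacterial growth, expressed in µmol/L. INH run as standard. Strains from CNCTC.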

[2] = system: Mycobacterium tuberculosis; experiment: Antimycobacterial activity against Mycobacterium tuberculosis CNCTC My 331/88 after 14 days by micromethod; details: CNCTC My 331/88, 336 h; method in brief: as §1
[3] = system: Mycobacterium kansasii; experiment: Antimycobacterial activity against Mycobacterium kansasii CNCTC My 235/80 after 14 days by micromethod; details: CNCTC My 235/80, 336 h
Method in brief: (§2)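 Micromethod MIC in Šula semisynthetic medium, with compounds added as DMSO solutions at 1000, 500, 250, 125, 62, 32, 16, 8, 4 and 2 µmol/L. Cultures were incubated at 37 °C, and M. kansasii was read at 7, 14 and 21 days. MIC is the lowest concentration at which mycobacterial growth was inhibited. INH served as standard. Strain 6509/96 was a clinical isolate.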

[4] = system: Mycobacterium kansasii; experiment: Antimycobacterial activity against Mycobacterium kansasii 6509/96 after 21 days by micromethod; details: 6509/96, 504 h; method in brief: as §2
[5] = system: Mycobacterium kansasii; experiment: Antimycobacterial activity against Mycobacterium kansasii 6509/96 after 14 days by micromethod; details: 6509/96, 336 h; method in brief: as §2
[6] = system: Mycobacterium tuberculosis; experiment: Antimycobacterial activity against Mycobacterium tuberculosis CNCTC My 331/88 after 21 days by micromethod; details: CNCTC My 331/88, 504 h; method in brief: as §1
[7] = system: Mycobacterium kansasii; experiment: Antimycobacterial activity against Mycobacterium kansasii CNCTC My 235/80 after 7 days by micromethod; details: CNCTC My 235/80, 168 h; method in brief: as §2
[8] = system: Mycobacterium kansasii; experiment: Antimycobacterial activity against Mycobacterium kansasii CNCTC My 235/80 after 21 days by micromethod; details: CNCTC My 235/80, 504 h; method in brief: as §2
[9] = system: Mycobacterium kansasii; experiment: Antimycobacterial activity against Mycobacterium kansasii 6509/96 after 7 days by micromethod; details: 6509/96, 168 h; method in brief: as §2
[10] = system: Mycobacterium avium; experiment: Antimycobacterial activity against Mycobacterium avium CNCTC My 330/88 after 21 days by micromethod; details: CNCTC My 330/88, 504 h; method in brief: as §1

SMILES	MIC [1]	MIC [2]	MIC [3]	MIC [4]	MIC [5]	MIC [6]	MIC [7]	MIC [8]	MIC [9]	MIC [10]
FC(F)(F)c1cccc(CSc2nc3ccccc3o2)c1	32 µM (≈ 9.9 µg/mL)	62 µM (≈ 19.2 µg/mL)	32 µM (≈ 9.9 µg/mL)	62 µM (≈ 19.2 µg/mL)	32 µM (≈ 9.9 µg/mL)	125 µM (≈ 38.7 µg/mL)	32 µM (≈ 9.9 µg/mL)	62 µM (≈ 19.2 µg/mL)	32 µM (≈ 9.9 µg/mL)	32 µM (≈ 9.9 µg/mL)
Cc1cccc(CSc2nc3ccccc3o2)c1	62 µM (≈ 15.8 µg/mL)	250 µM (≈ 63.8 µg/mL)	125 µM (≈ 31.9 µg/mL)	250 µM (≈ 63.8 µg/mL)	125 µM (≈ 31.9 µg/mL)	500 µM (≈ 128 µg/mL)	125 µM (≈ 31.9 µg/mL)	500 µM (≈ 128 µg/mL)	125 µM (≈ 31.9 µg/mL)	125 µM (≈ 31.9 µg/mL)
Fc1ccc(CSc2nc3ccccc3o2)cc1F	62 µM (≈ 17.2 µg/mL)	125 µM (≈ 34.7 µg/mL)	125 µM (≈ 34.7 µg/mL)	125 µM (≈ 34.7 µg/mL)	62 µM (≈ 17.2 µg/mL)	125 µM (≈ 34.7 µg/mL)	62 µM (≈ 17.2 µg/mL)	125 µM (≈ 34.7 µg/mL)	32 µM (≈ 8.87 µg/mL)	125 µM (≈ 34.7 µg/mL)
Fc1cccc(CSc2nc3ccccc3o2)c1	32 µM (≈ 8.3 µg/mL)	62 µM (≈ 16.1 µg/mL)	62 µM (≈ 16.1 µg/mL)	62 µM (≈ 16.1 µg/mL)	32 µM (≈ 8.3 µg/mL)	125 µM (≈ 32.4 µg/mL)	32 µM (≈ 8.3 µg/mL)	125 µM (≈ 32.4 µg/mL)	32 µM (≈ 8.3 µg/mL)	32 µM (≈ 8.3 µg/mL)
O=[N+]([O-])c1ccccc1CSc1nc2ccccc2o1	> 125 µM	> 250 µM	125 µM (≈ 35.8 µg/mL)	> 62 µM	> 62 µM	> 250 µM	125 µM (≈ 35.8 µg/mL)	> 125 µM	62 µM (≈ 17.8 µg/mL)	> 125 µM
O=[N+]([O-])c1cccc(F)c1CSc1nc2ccccc2o1	62 µM (≈ 18.9 µg/mL)	> 62 µM	> 32 µM	> 62 µM	> 32 µM	> 62 µM	> 32 µM	> 32 µM	32 µM (≈ 9.74 µg/mL)	125 µM (≈ 38 µg/mL)
c1ccc(CSc2nc3ccccc3o2)cc1	62 µM (≈ 15 µg/mL)	250 µM (≈ 60.3 µg/mL)	250 µM (≈ 60.3 µg/mL)	250 µM (≈ 60.3 µg/mL)	125 µM (≈ 30.2 µg/mL)	500 µM (≈ 121 µg/mL)	125 µM (≈ 30.2 µg/mL)	250 µM (≈ 60.3 µg/mL)	32 µM (≈ 7.72 µg/mL)	125 µM (≈ 30.2 µg/mL)
Clc1ccc(CSc2nc3ccccc3o2)cc1Cl	62 µM (≈ 19.2 µg/mL)	> 125 µM	62 µM (≈ 19.2 µg/mL)	125 µM (≈ 38.8 µg/mL)	62 µM (≈ 19.2 µg/mL)	> 250 µM	32 µM (≈ 9.93 µg/mL)	125 µM (≈ 38.8 µg/mL)	62 µM (≈ 19.2 µg/mL)	62 µM (≈ 19.2 µg/mL)
Fc1ccc(CSc2nc3ccccc3o2)cc1	62 µM (≈ 16.1 µg/mL)	250 µM (≈ 64.8 µg/mL)	62 µM (≈ 16.1 µg/mL)	125 µM (≈ 32.4 µg/mL)	62 µM (≈ 16.1 µg/mL)	500 µM (≈ 130 µg/mL)	32 µM (≈ 8.3 µg/mL)	125 µM (≈ 32.4 µg/mL)	62 µM (≈ 16.1 µg/mL)	62 µM (≈ 16.1 µg/mL)
Clc1cccc(CSc2nc3ccccc3o2)c1	32 µM (≈ 8.82 µg/mL)	62 µM (≈ 17.1 µg/mL)	32 µM (≈ 8.82 µg/mL)	62 µM (≈ 17.1 µg/mL)	32 µM (≈ 8.82 µg/mL)	125 µM (≈ 34.5 µg/mL)	32 µM (≈ 8.82 µg/mL)	62 µM (≈ 17.1 µg/mL)	32 µM (≈ 8.82 µg/mL)	32 µM (≈ 8.82 µg/mL)
NNC(=O)c1ccncc1 [ISONIAZID]	> 250 µM	0.5 µM (≈ 0.0686 µg/mL)	> 250 µM	4 µM (≈ 0.549 µg/mL)	2 µM (≈ 0.274 µg/mL)	1 µM (≈ 0.137 µg/mL)	> 250 µM	> 250 µM	2 µM (≈ 0.274 µg/mL)	> 250 µM
O=[N+]([O-])c1cccc(CSc2nc3ccccc3o2)c1	> 32 µM	> 62 µM	> 32 µM	> 32 µM	32 µM (≈ 9.16 µg/mL)	125 µM (≈ 35.8 µg/mL)	32 µM (≈ 9.16 µg/mL)	> 32 µM	32 µM (≈ 9.16 µg/mL)	> 62 µM
Fc1ccccc1CSc1nc2ccccc2o1	62 µM (≈ 16.1 µg/mL)	125 µM (≈ 32.4 µg/mL)	32 µM (≈ 8.3 µg/mL)	62 µM (≈ 16.1 µg/mL)	32 µM (≈ 8.3 µg/mL)	250 µM (≈ 64.8 µg/mL)	32 µM (≈ 8.3 µg/mL)	62 µM (≈ 16.1 µg/mL)	32 µM (≈ 8.3 µg/mL)	62 µM (≈ 16.1 µg/mL)
N#Cc1cccc(CSc2nc3ccccc3o2)c1	62 µM (≈ 16.5 µg/mL)	125 µM (≈ 33.3 µg/mL)	62 µM (≈ 16.5 µg/mL)	62 µM (≈ 16.5 µg/mL)	62 µM (≈ 16.5 µg/mL)	125 µM (≈ 33.3 µg/mL)	32 µM (≈ 8.52 µg/mL)	125 µM (≈ 33.3 µg/mL)	32 µM (≈ 8.52 µg/mL)	62 µM (≈ 16.5 µg/mL)
